Assay results: PubChem BioAssay AID623976 (Vanderbilt High Throughput Screening Facility, 2012)

Biological target: G protein-activated inward rectifier potassium channel 4 (Homo sapiens) + G protein-activated inward rectifier potassium channel 1 (Homo sapiens) (UniProt P48544+P48549)
Assay: GIRK1/4 channel activators by electrophysiology, confirmation, HEK-293 hGIRK1/4, whole-cell patch clamp (AID 623976)
Conditions: HEK-293 hGIRK1/4, whole-cell patch clamp Ba2+-sensitive current
Summary of the method: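 Assay system: HEK-293 cells stably expressing human GIRK1/4 channels. Buffer or medium: 20K external solution, KCl pipette solution. Dosing: compound tested at multiple concentrations. Schedule: recording 24-72 h post-plating. Measured by: whole-cell voltage clamp at -70 mV, 2 mM BaCl2-sensitive current.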

Chain of G protein-activated inward rectifier potassium channel 4 (Homo sapiens) + G protein-activated inward rectifier potassium channel 1 (Homo sapiens) (P48544 whole entry, looked up): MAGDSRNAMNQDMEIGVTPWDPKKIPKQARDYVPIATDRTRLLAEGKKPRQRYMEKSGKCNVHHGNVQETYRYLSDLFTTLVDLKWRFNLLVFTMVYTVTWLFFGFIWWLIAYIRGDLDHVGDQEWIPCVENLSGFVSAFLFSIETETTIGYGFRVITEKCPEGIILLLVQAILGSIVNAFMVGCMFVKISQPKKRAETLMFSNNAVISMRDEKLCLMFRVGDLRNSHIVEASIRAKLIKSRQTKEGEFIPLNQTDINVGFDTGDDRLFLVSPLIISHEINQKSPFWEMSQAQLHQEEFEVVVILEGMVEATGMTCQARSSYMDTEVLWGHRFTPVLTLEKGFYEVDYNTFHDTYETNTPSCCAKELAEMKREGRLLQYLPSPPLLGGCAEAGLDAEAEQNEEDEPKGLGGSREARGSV
Chain of G protein-activated inward rectifier potassium channel 4 (Homo sapiens) + G protein-activated inward rectifier potassium channel 1 (Homo sapiens) (P48549 whole entry, looked up): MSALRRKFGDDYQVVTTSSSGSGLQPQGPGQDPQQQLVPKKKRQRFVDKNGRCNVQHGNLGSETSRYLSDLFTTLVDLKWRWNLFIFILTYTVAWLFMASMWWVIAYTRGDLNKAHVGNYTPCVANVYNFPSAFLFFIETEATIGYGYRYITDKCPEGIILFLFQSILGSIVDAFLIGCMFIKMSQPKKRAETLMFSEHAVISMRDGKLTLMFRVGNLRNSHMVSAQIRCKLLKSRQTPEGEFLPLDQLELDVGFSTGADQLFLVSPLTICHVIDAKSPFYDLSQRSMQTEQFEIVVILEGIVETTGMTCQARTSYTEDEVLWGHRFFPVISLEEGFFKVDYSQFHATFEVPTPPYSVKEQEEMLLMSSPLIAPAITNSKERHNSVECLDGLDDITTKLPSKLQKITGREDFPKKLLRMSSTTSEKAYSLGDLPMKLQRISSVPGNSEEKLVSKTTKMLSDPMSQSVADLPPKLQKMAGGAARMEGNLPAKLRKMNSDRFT

EC50: 1590 nM
Structure (SMILES): Cc1cc(NC(=O)Nc2ccc(F)c(F)c2)n(-c2ccccc2)n1
